Active and inactive are the calls of the source. The calls are words filed in the database; no cut-off is given here. Some results are limits rather than exact numbers.

The species entered for experiment [1] is Rattus norvegicus. Kind of experiment: Compound was tested for the inhibition of release of histamine in rat passive peritoneal anaphylaxis. It is filed as functional, organism-based. The essentials:
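Rat passive peritoneal anaphylaxis: antiserum i.p. sensitization for 2 h, then i.p. ovalbumin challenge (0.4 mg/mL in 5 mL Tyrode). Compound given i.p. in saline 30 s before antigen; dose expressed as concentration in 6 mL fluid. Peritoneal fluid taken at 5 min, supernatant TCA-treated, histamine measured spectrofluorimetrically. 5–7 rats/dose; % inhibition vs positive controls; ED50 from log-dose regression.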

Experiment [2] addresses T1, Histamine H1 receptor (Cavia porcellus, UniProt P31389). As to the kind of experiment: Compound was tested for H1-antihistamine activity in guinea pig ileum. As to conditions: read-out: pA2 (converted). The experiment is classed as functional, tissue-based. Put shortly:
(§1)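 Isolated guinea pig ileum under ca. 1 g tension in Tyrode solution, with isotonic recording of histamine contractions. Method A: repeat histamine dose-response curves at increasing antagonist concentrations, then Schild plot of log(DR−1) vs −log molar concentration; pA2 is the abscissa intercept. Method B: 10-min antagonist exposure, then double histamine dose (~50% maximal single dose), three antagonist doses each tested three times.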

Experiment [3] has as its target T1, Histamine H1 receptor. As to the kind of experiment: H1-antihistamine activity in guinea pig ileum. As to conditions: read-out: pA2 (converted). The experiment is classed as functional, tissue-based. Put shortly:
as §1

Experiment [4] is filed under the species Rattus norvegicus. Kind of experiment: Compound was tested for the inhibition of release of extravasation in rat passive peritoneal anaphylaxis. It is filed as functional, organism-based. The essentials: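 Rats passively sensitized i.p. with 2 mL 1:5 rat antiserum. Two hours later, i.v. Pontamine Sky Blue, then i.p. challenge with 5 mL Tyrode containing 0.4 mg/mL ovalbumin and heparin. Compound given i.p. in 1 mL saline 30 s before antigen; dose expressed as concentration in 6 mL injected. Peritoneal fluid collected at 5 min; dye read at OD 625 nm. 5–7 rats/dose; ED50 from log-dose regression.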

Experiment [5] has as its target Histamine H1 receptor (Cavia porcellus) (UniProt P31389). As to the kind of experiment: Compound was tested for H1-antihistamine activity in guinea pig ileum; IA = Inactive. It is filed as functional, tissue-based. The essentials: as §1

T1 sequence (P31389 whole entry): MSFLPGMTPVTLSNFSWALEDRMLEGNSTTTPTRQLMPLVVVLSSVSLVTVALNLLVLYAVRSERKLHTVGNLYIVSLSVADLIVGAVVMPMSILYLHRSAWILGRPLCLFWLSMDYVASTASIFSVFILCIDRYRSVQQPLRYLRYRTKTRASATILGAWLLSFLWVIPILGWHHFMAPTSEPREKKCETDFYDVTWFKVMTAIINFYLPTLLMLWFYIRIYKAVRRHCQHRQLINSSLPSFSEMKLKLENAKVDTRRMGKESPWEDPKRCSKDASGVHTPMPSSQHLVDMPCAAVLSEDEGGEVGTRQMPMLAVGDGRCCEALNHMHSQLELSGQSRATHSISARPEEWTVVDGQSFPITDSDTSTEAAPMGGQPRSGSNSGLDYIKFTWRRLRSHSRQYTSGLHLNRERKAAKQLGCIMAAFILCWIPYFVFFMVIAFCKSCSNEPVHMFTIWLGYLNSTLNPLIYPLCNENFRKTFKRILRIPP
Chain of Histamine H1 receptor (Cavia porcellus) (P31389 whole entry): as above

The IC50 is the concentration that inhibits the measured activity by half. Higher therefore signals weaker potency. On to `COc1ccc(CN(CCN(C)C)c2ccccn2)cc1` [PYRILAMINE], for which, in experiment [1], the IC50 was greater than 200000 nM.

`COc1ccc(CN2CCN(CCCOc3ccc4c(O)c5nnnc-5oc4c3C)CC2)cc1`: the Kb in experiment [2] was 63.1 nM.

For `Cc1c(OCCCN2CCN(Cc3ccccc3Cl)CC2)ccc2c(O)c3nnnc-3oc12`, in experiment [3], the Kb is 3.98 nM. In addition, the figures for the IC50 in experiment [4] and in experiment [1] were 10000 nM and 2300 nM, respectively.

As to `O=C(O)c1cc(=O)c2c(OCC(O)COc3cccc4oc(C(=O)O)cc(=O)c34)cccc2o1`, the pA2 entry in experiment [5] is “inactive”.

On to `CN1CCC(=C2c3ccccc3CC(=O)c3sccc32)CC1` [KETOTIFEN], for which, in experiment [1], the IC50 was greater than 200000 nM.

As for `Cc1c(OCCCN2CCN(Cc3ccccn3)CC2)ccc2c(O)c3nnnc-3oc12`, the Kb in experiment [3] is 15.8 nM. Also, the values for the IC50 in experiment [4] and in experiment [1] were greater than 20000 nM and 100 nM, respectively.

Consider `Cc1ccc(CN2CCN(CCCOc3ccc4c(O)c5nnnc-5oc4c3C)CC2)cc1`, for which the Kb in experiment [2] was 15.8 nM. The IC50 in experiment [4] was greater than 20000 nM; in experiment [1] it was 890 nM.

Take `Cc1c(OCCCN2CCN(Cc3cccc(Cl)c3)CC2)ccc2c(O)c3nnnc-3oc12`: the Kb in experiment [3] is 3.98 nM. Also, the IC50 in experiment [4] is greater than 20000 nM; in experiment [1] it was 1000 nM.

Take `Cc1c(OCCCN2CCN(Cc3ccc(Cl)cc3)CC2)ccc2c(O)c3nnnc-3oc12`: in experiment [3], the Kb is 1.58 nM. The IC50 was found to be 55000 nM in experiment [4] and 840 nM in experiment [1].

Regarding `Oc1c2nnnc-2oc2cc(OCCCN3CCN(Cc4ccc(Cl)cc4)CC3)ccc12`, the Kb in experiment [3] was 0.794 nM. The results for the IC50 in experiment [4] and in experiment [1] were 31000 nM and 5400 nM, respectively.

Regarding `Cc1c(OCCCN(C)CCN(C)Cc2ccc(Cl)cc2)ccc2c(O)c3nnnc-3oc12`, in experiment [2], the Kb is 79.4 nM.

Source of the values: ChEMBL document CHEMBL1123461, “Studies on 1,2,3-triazoles. 13. (Piperazinylalkoxy) [1]benzopyrano[2,3-d]-1,2,3-triazol-9(1H)-ones with combined H1-antihistamine and mast cell stabilizing properties” (J Med Chem, 1986).
